≈ marks a conversion by molar mass, not a printed value. Bounds are passed on as bounds.

Assay [1] has as its system Rattus norvegicus. Briefly: Tested for hypolipidemic activity in male rats, cholesterol was determined in serum at 10 mg/kg. The class given is functional. Summed up:
(§1)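 Groups of eight male Wistar rats (200–230 g) dosed orally in PEG 400, either daily for 7 days (killed 24 h after the last dose) or for 4 days with a second dose on day 4 (killed 16 h later). Fasted 16 h. Paired sera pooled, lipoproteins separated by ultracentrifugation (1.006 and 1.040 g/cm³), HDL taken as the infranatant. Cholesterol measured enzymatically; % vs vehicle, mean ± SEM of four pools.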

Assay [2] concerns Rattus norvegicus. Briefly: Hypolipidemic activity was determined in male rats, and low-density lipoprotein level was determined at 10 mg/kg. The assay is classed as functional. The method in brief: (§2)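 Male Wistar rats (200–230 g), eight per group, were dosed orally in PEG 400 at 8 a.m. for 4 days, plus a second dose at 4 p.m. on day 4. Rats were fasted 16 h and killed 16 h after the last dose. Sera from pairs of rats were pooled. LDL (up to 1.040 g/cm³) was separated by ultracentrifugation and the HDL infranatant taken. Cholesterol was measured enzymatically. Results are % versus vehicle control, mean ± SEM of four pools, Student's t test.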

For assay [3], the system named is Rattus norvegicus. Briefly: Hypolipidemic activity was determined in male rats, and high-density lipoprotein level was determined at 10 mg/kg. The assay is classed as functional. Summed up: as §2
For another assay, the system named is Staphylococcus aureus. Briefly: Antibacterial activity against Staphylococcus aureus 10B. The class given is functional. Summed up:
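Agar dilution on DST agar with 2-fold drug dilutions. Inoculum of 10⁴ viable S. aureus 10B was taken from liquid-nitrogen stock, thawed 30 min and not subcultured. It was applied by multipoint replicator and incubated overnight at 37 °C. MIC is the lowest concentration inhibiting growth relative to control cultures.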

A short description of assay [4]: Inhibitory activity against RNA polymerase was determined. Details: species or system Escherichia coli. Summed up: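 E. coli DNA-dependent RNA polymerase inhibition measured in vitro on ether-extracted, permeabilized E. coli cells.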
The subject of assay [5] is Rattus norvegicus. The experiment in a line: Hypolipidemic activity was determined in male rats, and low-density lipoprotein level was determined at 20 mg/kg. The assay is classed as functional. Summed up: as §2
The test system of assay [6] is Rattus norvegicus. The experiment in a line: Hypolipidemic activity was determined in male rats, and high-density lipoprotein level was determined at 20 mg/kg. The class given is functional. The method in brief: as §2
The test system of assay [7] is Rattus norvegicus. The experiment in a line: Tested for hypolipidemic activity in male rats, cholesterol was determined in serum at 20 mg/kg. The assay is classed as functional. The method in brief:
as §1

As usually defined, the MIC is the lowest concentration that inhibits growth of the organism. For `COC1/C=C/OC2(C)Oc3c(C)c(O)c4c(O)c(c(N5CCN(Cc6c(C)cc(C)cc6C)CC5)c(O)c4c3C2=O)NC(=O)/C(C)=C\C=C\C(C)C(=O)C(C)C(O)C(C)C(OC(C)=O)C1C` (stereo not drawn), the values for the Activity with Rattus norvegicus [1], with Rattus norvegicus [2] and with Rattus norvegicus [3] were -11%, 1% and -15%, respectively. Besides, the MIC in the assay on Staphylococcus aureus amounted to 64 µg/mL (≈ 70.2 µM).

Regarding `COC1/C=C/OC2(C)Oc3c(C)c(O)c4c(O)c(c(N5CCN(Cc6c(C)cc(C)cc6C)CC5)c(O)c4c3C2=O)NC(=O)/C(C)=C\C=C\C(C)C(OC(C)=O)C(C)C(OC(C)=O)C(C)C(OC(C)=O)C1C` (stereo not drawn), the figures for the Activity in the assay on Rattus norvegicus [1], with Rattus norvegicus [2] and with Rattus norvegicus [3] were -24%, -19% and -24%, respectively. Besides, in the assay with Staphylococcus aureus, the MIC was 4 µg/mL (≈ 4.01 µM).

For orientation: IC50 means the concentration that inhibits the measured activity by half. A higher IC50 goes with a need for much substance. For `COC1/C=C/OC2(C)Oc3c(C)c(O)c4c(O)c(c(N5CCN(Cc6c(C)cc(C)cc6C)CC5)c(O)c4c3C2=O)NC(=O)C(C)CCCC(C)C(O)C(C)C(O)C(C)C(OC(C)=O)C1C` (stereo not drawn), the Activity was -40% with Rattus norvegicus [1], -59% in the assay with Rattus norvegicus [2] and -36% in the assay on Rattus norvegicus [3]. Also, it took 0.2 µg/mL (≈ 0.218 µM) to inhibit growth against Staphylococcus aureus (MIC). The IC50 in assay [4] was 6.5 µg/mL (≈ 7.08 µM).

Take `COC1/C=C/OC2(C)Oc3c(C)c(O)c4c(O)c(c(N5CCN(Cc6c(C)cc(C)cc6C)CC5)c(O)c4c3C2=O)NC(=O)/C(C)=C\C=C\C(C)C(O)C(C)C(=O)C(C)C(OC(C)=O)C1C` (stereo not drawn): the Activity in the assay on Rattus norvegicus [1] is reported as -18%; in the assay with Rattus norvegicus [2], -1%; in the assay on Rattus norvegicus [3], -23%. In the assay on Staphylococcus aureus, this compound yielded an MIC of 2 µg/mL (≈ 2.19 µM).

`CC(=O)OC1C(C)C2/C=C/OC3(C)Oc4c(C)c(O)c5c(O)c(c(N6CCN(Cc7c(C)cc(C)cc7C)CC6)c(O)c5c4C3=O)NC(=O)/C(C)=C\C=C\C(C)C(O)C(C)C(O2)C1C` (stereo not drawn): the Activity is 0% in the assay on Rattus norvegicus [1], -9% in the assay on Rattus norvegicus [2] and -4% in the assay on Rattus norvegicus [3]. Moreover, the MIC with Staphylococcus aureus was above 128 µg/mL. For the same compound, in assay [4], the half-maximal inhibitory concentration (IC50) is above 100 µg/mL.

On to `COC1/C=C/OC2(C)Oc3c(C)c(O)c4c(O)c(c(N5CCN(Cc6c(C)cc(C)cc6C)CC5)c(O)c4c3C2=O)NC(=O)/C(C)=C\C=C\C(C)C2OC(C)(C)OC(C2C)C(C)C(OC(C)=O)C1C` (stereo not drawn), for which the figures for the Activity in the assay with Rattus norvegicus [1], in the assay on Rattus norvegicus [2] and in the assay on Rattus norvegicus [3] were -14%, -6% and -27%, respectively. In the assay on Staphylococcus aureus, this compound displayed an MIC of 8 µg/mL (≈ 8.38 µM).

Take `COC1/C=C/OC2(C)Oc3c(C)c(O)c4c(O)c(c(N5CCC(CC6CCCCC6)CC5)c(O)c4c3C2=O)NC(=O)/C(C)=C\C=C\C(C)C(O)C(C)C(O)C(C)C(OC(C)=O)C1C` (stereo not drawn): the Activity with Rattus norvegicus [5] is -31%; in the assay with Rattus norvegicus [6], -67%; in the assay on Rattus norvegicus [7] it was -62%. Besides, the MIC in the assay on Staphylococcus aureus was 1 µg/mL (≈ 1.14 µM).

With `COC1/C=C/OC2(C)Oc3c(C)c(O)c4c(O)c(c(N5CCC(CO)CC5)c(O)c4c3C2=O)NC(=O)/C(C)=C\C=C\C(C)C(O)C(C)C(O)C(C)C(OC(C)=O)C1C` (stereo not drawn), the Activity is -7% in the assay on Rattus norvegicus [5], -10% in the assay on Rattus norvegicus [6] and -14% in the assay with Rattus norvegicus [7]. In the assay on Staphylococcus aureus, this compound yielded an MIC below 0.1 µg/mL.

In the case of `CCOC(=O)C1CCN(c2c3c(O)c4c(O)c(C)c5c(c4c2O)C(=O)C(C)(O/C=C/C(OC)C(C)C(OC(C)=O)C(C)C(O)C(C)C(O)C(C)/C=C/C=C(/C)C(=O)N3)O5)CC1` (stereo not drawn), the Activity is 5% in the assay on Rattus norvegicus [5], -16% with Rattus norvegicus [6] and -16% in the assay with Rattus norvegicus [7]. The MIC in the assay on Staphylococcus aureus is below 0.1 µg/mL.

In the case of `COC1/C=C/OC2(C)Oc3c(C)c(O)c4c(O)c(c(N5CCCCC5)c(O)c4c3C2=O)NC(=O)/C(C)=C\C=C\C(C)C(O)C(C)C(O)C(C)C(OC(C)=O)C1C` (stereo not drawn), the Activity in the assay with Rattus norvegicus [5] is -19%; with Rattus norvegicus [6], -36%; in the assay with Rattus norvegicus [7] it was -32%. The compound further gave an MIC against Staphylococcus aureus below 0.1 µg/mL.

On to `COC1/C=C/OC2(C)Oc3c(C)c(O)c4c(O)c(c(N5CCC(C(C)(C)C)CC5)c(O)c4c3C2=O)NC(=O)/C(C)=C\C=C\C(C)C(O)C(C)C(O)C(C)C(OC(C)=O)C1C` (stereo not drawn), for which the Activity is recorded as -52% in the assay on Rattus norvegicus [5], -48% with Rattus norvegicus [6] and -51% in the assay on Rattus norvegicus [7]. This compound registered an MIC against Staphylococcus aureus below 0.1 µg/mL.

For the compound `COC1/C=C/OC2(C)Oc3c(C)c(O)c4c(O)c(c(N5CCC(C)CC5)c(O)c4c3C2=O)NC(=O)/C(C)=C\C=C\C(C)C(O)C(C)C(O)C(C)C(OC(C)=O)C1C` (stereo not drawn), the values for the Activity in the assay on Rattus norvegicus [5], in the assay with Rattus norvegicus [6] and with Rattus norvegicus [7] were 23%, -30% and -23%, respectively. The compound further returned an MIC against Staphylococcus aureus below 0.1 µg/mL.

For `COC1CCOC2(C)Oc3c(C)c(O)c4c(O)c(c(N5CCN(Cc6c(C)cc(C)cc6C)CC5)c(O)c4c3C2=O)NC(=O)C(C)CCCC(C)C(O)C(C)C(O)C(C)C(OC(C)=O)C1C` (stereo not drawn), the Activity in the assay with Rattus norvegicus [1] is reported as -30%; in the assay on Rattus norvegicus [2] it was -32%; in the assay on Rattus norvegicus [3], -27%. The MIC in the assay on Staphylococcus aureus came out at 2 µg/mL (≈ 2.17 µM). In addition, in assay [4], the IC50 was 8 µg/mL (≈ 8.69 µM).

Take `COC1/C=C/OC2(C)Oc3c(C)c(O)c4c(O)c(c(N5CCC(C6CCCC6)CC5)c(O)c4c3C2=O)NC(=O)/C(C)=C\C=C\C(C)C(O)C(C)C(O)C(C)C(OC(C)=O)C1C` (stereo not drawn): the Activity in the assay with Rattus norvegicus [5] is -41%; in the assay on Rattus norvegicus [6] it was -40%; in the assay with Rattus norvegicus [7] it was -42%. Moreover, in the assay on Staphylococcus aureus, the MIC was below 0.1 µg/mL.

In the case of `CCC1CCN(c2c3c(O)c4c(O)c(C)c5c(c4c2O)C(=O)C(C)(O/C=C/C(OC)C(C)C(OC(C)=O)C(C)C(O)C(C)C(O)C(C)/C=C/C=C(/C)C(=O)N3)O5)CC1` (stereo not drawn), the values for the Activity with Rattus norvegicus [5], with Rattus norvegicus [6] and with Rattus norvegicus [7] were -51%, -61% and -57%, respectively. In the assay with Staphylococcus aureus, this compound registered an MIC below 0.1 µg/mL.

The values are drawn from ChEMBL document CHEMBL1125042, “Hypolipidemic activity of rifamycin derivatives” (J Med Chem, 1990).
